The source made the active and inactive calls.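 Rule for the calls, unless noted: active = viability at or below 10% of carrier control in both of two separate runs; inconclusive = viability at or below 10% in only one of the two runs; inactive = the rest.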
What was measured:
[1] = Her2 expression decrease, cell viability multiplex – SKBR3 breast tumor cells, AlphaScreen, ATP viability, primary screen (AID 461;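 active = Her2 level under about 52% in both replicate screens, with viability over 70% of control, limit read from the data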;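 for Her2 level: lower value means less Her2 protein in the cells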;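 for viability: percent of carrier control wells set as 100% viability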); conditions: SKBR3 Her2 protein level, 18-24 h, measured here: SKBR3 viability, ATP luminescence, at 10 µM
[2] = target: Receptor tyrosine-protein kinase erbB-2 (Homo sapiens) (UniProt P04626); assay: as above; conditions: 18-24 h, at 10 µM, stronger effect = lower value
[3] = reduced viability of SK-BR-3 breast cancer cells – cell-based, 24 h, human, pilot screen (AID 572); conditions: SK-BR-3 viability, CellTiter-Glo luminescence, at 10 µM, stronger effect = lower value;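 note: compound exposure lasted between 18 and 24 h rather than exactly 24 h; 100% = carrier-treated control wells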
[4] = HUVEC growth inhibition – cell-based, human, primary screen (AID 575;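 active = viability at or below 30% in both replicate assays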;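 note: 100% = median of untreated cell wells with 0.1% DMSO on each plate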); conditions: HUVEC proliferation, CellTiter-Glo luminescence, 72 h; at 10 µM; stronger effect = lower value
How it was run: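 Timing: 72 h treatment at 37 °C; material: HUVEC primary cells; technique: CellTiter-Glo luminescence measuring cellular ATP; controls: vehicle and MePR control wells; measure: percent of median DMSO-control luminescence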

[5] = H69AR cell proliferation blockers – human, duplicate replicates, primary screen (AID 580;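 active = viability at or under a set limit in both replicates, limit being median viability minus 3 SD, cut at about 48% in these data, passing the limit was not always enough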;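 note: 100% = mean luminescence of untreated wells and 0% = no signal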); conditions: H69AR lung tumor cells viability, ATP luminescence, 72 h; at 10 µM; stronger effect = lower value
[6] = MRP1 drug-resistance reversers in H69AR cells – cell-based, doxorubicin co-treatment, pilot screen (AID 601;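 active = viability loss from added drug above about 55%, and viability with drug at most 40%, in both replicates, limit read from the data, passing the limit was not always enough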); conditions: CellTiter-Glo, 72 h, at 10 µM; for differential viability (reversal): stronger effect = higher value
[7] = yeast transport mutant growth inhibition pilot in 384-well plates, post-Golgi transport modulator project (AID 636; in the data active = inhibition above about 31%); conditions: absorbance 615 nm, about 18 h, stronger effect = higher value
[8] = growth suppression of yeast trafficking mutant, preliminary HTS, modulators of trafficking downstream of Golgi apparatus project, 1536-format plate, OD 615 nm (AID 637; in the data active = inhibition above about 30%); conditions: yeast transport mutant growth, absorbance 615 nm, 18 h; stronger effect = higher value
[9] = H69AR cells + 2 uM doxorubicin, measured here: viability with 2 uM doxorubicin, stronger effect = lower value
[10] = H69AR cells, compound alone cytotoxicity

Sequence of Receptor tyrosine-protein kinase erbB-2 (Homo sapiens) (P04626 whole entry, looked up): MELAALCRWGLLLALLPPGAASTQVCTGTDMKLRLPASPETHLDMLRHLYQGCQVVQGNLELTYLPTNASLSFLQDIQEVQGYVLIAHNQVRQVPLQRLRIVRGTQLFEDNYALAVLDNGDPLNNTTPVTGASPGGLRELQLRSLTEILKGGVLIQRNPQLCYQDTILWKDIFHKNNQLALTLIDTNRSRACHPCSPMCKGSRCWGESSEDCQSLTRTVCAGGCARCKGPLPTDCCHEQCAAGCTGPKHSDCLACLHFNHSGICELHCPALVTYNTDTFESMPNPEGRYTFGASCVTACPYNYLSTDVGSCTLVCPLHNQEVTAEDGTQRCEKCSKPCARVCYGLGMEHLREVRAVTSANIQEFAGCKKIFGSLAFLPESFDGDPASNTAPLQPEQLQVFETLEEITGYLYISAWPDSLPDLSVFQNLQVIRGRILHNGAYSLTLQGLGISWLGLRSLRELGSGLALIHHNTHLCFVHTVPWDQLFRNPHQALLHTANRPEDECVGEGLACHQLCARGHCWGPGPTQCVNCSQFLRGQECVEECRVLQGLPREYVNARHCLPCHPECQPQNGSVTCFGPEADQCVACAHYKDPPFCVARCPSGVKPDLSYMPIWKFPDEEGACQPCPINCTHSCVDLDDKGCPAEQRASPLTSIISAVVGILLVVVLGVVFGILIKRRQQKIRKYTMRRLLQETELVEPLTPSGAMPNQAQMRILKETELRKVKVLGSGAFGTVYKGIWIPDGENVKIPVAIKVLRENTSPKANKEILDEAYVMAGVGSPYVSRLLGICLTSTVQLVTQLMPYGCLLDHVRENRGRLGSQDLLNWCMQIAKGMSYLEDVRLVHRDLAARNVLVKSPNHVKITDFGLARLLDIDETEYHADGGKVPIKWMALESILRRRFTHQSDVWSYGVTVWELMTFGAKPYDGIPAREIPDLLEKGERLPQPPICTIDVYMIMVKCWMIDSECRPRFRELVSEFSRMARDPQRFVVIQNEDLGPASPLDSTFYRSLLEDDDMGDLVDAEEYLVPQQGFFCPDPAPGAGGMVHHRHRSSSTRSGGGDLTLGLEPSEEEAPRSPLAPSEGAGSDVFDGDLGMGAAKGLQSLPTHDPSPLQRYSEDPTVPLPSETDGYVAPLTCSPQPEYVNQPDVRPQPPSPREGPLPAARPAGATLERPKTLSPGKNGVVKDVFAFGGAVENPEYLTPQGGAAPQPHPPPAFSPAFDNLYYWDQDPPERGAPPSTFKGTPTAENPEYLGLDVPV

Row | SMILES | viability [1] | Her2 level [2] | viability [3] | viability [4] | viability [5] | differential viability (reversal) ([6]; H69AR cells + 2 uM doxorubicin) | viability [6, 9] | viability [6, 10] | inhibition [7] | inhibition [8]
1 | O=C(c1ccc(Cl)c(Cl)c1)N1CCOCC1 | 102% | 103% (inactive) | 102% (inactive) | 91.7% (inactive) | 92.3% (inactive) | -5.39% (inactive) | 97.7% | 92.3% | -0.66% (inactive) | -10.8% (inactive)
2 | O=C1C2CCCN2C(c2ccc(Cl)cc2)N1c1nccs1 (stereo not given) | 99% | 77% (inactive) | 99% (inactive) | 86.5% (inactive) | 97.4% (inactive) | 7.26% (inactive) | 90.2% | 97.4% | -2.24% (inactive) | -1.94% (inactive)
3 | Cc1ccc2[nH]c3c(N4CCOCC4)ncnc3c2c1 | 116% | 95% (inactive) | 116% (inactive) | 76.3% (inactive) | 85.5% (inactive) | -15.7% (inactive) | 101% | 85.5% | -3.68% (inactive) | 8.2% (inactive)
4 | Cc1cccc(N2CCN(S(=O)(=O)c3ccc4c(c3)CCC(=O)N4)CC2C)c1 (stereo not given) | 110% | 95% (inactive) | 110% (inactive) | 84.7% (inactive) | 73.6% (inactive) | -10.3% (inactive) | 83.9% | 73.6% | -5.13% (inactive) | -2.18% (inactive)
5 | CC1(C)Cc2c(c(N3CCOCC3)nc3sc(C#N)c(N)c23)CS1 | 92% | 122% (inactive) | 92% (inactive) | 85.2% (inactive) | 83.3% (inactive) | -1.22% (inactive) | 84.5% | 83.3% | 0.9% (inactive) | -8.67% (inactive)
6 | CCCN(CCC)CCNC(=O)C(NS(=O)(=O)c1ccc2c(c1)CCC(=O)N2)c1ccccc1 (stereo not given) | 87.5% | 86.5% (inactive) | 87.5% (inactive) | 108% (inactive) | 89.4% (inactive) | 0.46% (inactive) | 89% | 89.4% | 1.05% (inactive) | -1.45% (inactive)
7 | O=C(CN1CCC(NC(=O)c2ccc(F)cc2)CC1)NCc1ccccc1F | 96.5% | 98.5% (inactive) | 96.5% (inactive) | 91.5% (inactive) | 103% (inactive) | 3.44% (inactive) | 100% | 103% | -5.6% (inactive) | -0.63% (inactive)
8 | COc1ccc(Br)cc1CNC(=O)C1CCCN(S(C)(=O)=O)C1 (stereo not given) | 78% | 104% (inactive) | 78% (inactive) | 94.7% (inactive) | 88.4% (inactive) | 6.26% (inactive) | 82.2% | 88.4% | 0.9% (inactive) | 10.2% (inactive)
9 | CCn1c(COc2cccc3ccccc23)nnc1SCC(N)=O | 96% | 75% (inactive) | 96% (inactive) | 91% (inactive) | 91.1% (inactive) | 13% (inactive) | 78.2% | 91.1% | -4.21% (inactive) | 0.18% (inactive)
10 | CCC(C(=O)O)n1c(C(F)(F)F)nc2ccccc21 (stereo not given) | 105% | 116% (inactive) | 105% (inactive) | 105% (inactive) | 103% (inactive) | 3.27% (inactive) | 99.3% | 103% | -5.62% (inactive) | 0% (inactive)
11 | CC(C)(C)OC(=O)N1CC(O)CC1C(=O)OCC(=O)c1ccc(Cl)cc1 (stereo not given) | 95% | 91% (inactive) | 95% (inactive) | 109% (inactive) | 84% (inactive) | -6.24% (inactive) | 90.3% | 84% | -5.68% (inactive) | 11.5% (inactive)
12 | O=S(=O)(CCOc1ccccc1)c1nc2ccccc2[nH]1 | 104% | 18.5% (active) | 104% (inactive) | 54.7% (inactive) | 1.98% (active) | 0.22% (inactive) | 1.77% | 1.98% | -3.95% (inactive) | 3.11% (inactive)
13 | O=S(=O)(Nc1cccnc1)c1cc(Cl)ccc1Cl | 77.5% | 96% (inactive) | 77.5% (inactive) | 92.2% (inactive) | 82.8% (inactive) | -4.94% (inactive) | 87.7% | 82.8% | -1.03% (inactive) | -3% (inactive)
14 | Cn1c(=O)c2c(ncn2CC(O)CNc2ccc(Cl)cc2)n(C)c1=O (stereo not given) | 91% | 103% (inactive) | 91% (inactive) | 79.6% (inactive) | 89.9% (inactive) | 0.365% (inactive) | 89.5% | 89.9% | -0.53% (inactive) | -5.71% (inactive)
15 | CC(C)CCNc1cc(=O)n(C)c(=O)n1C | 83.5% | 120% (inactive) | 83.5% (inactive) | 91% (inactive) | 88.2% (inactive) | -0.405% (inactive) | 88.6% | 88.2% | -1.3% (inactive) | 20.3% (inactive)
16 | Cc1ccccc1NC(=O)CSc1nc(N)c(C#N)c(-c2cccs2)c1C#N | 115% | 77% (inactive) | 115% (inactive) | 72.3% (inactive) | 30.2% (active) | 3.09% (inactive) | 27.1% | 30.2% | -9.32% (inactive) | 6.83% (inactive)

Row | SMILES | viability [1] | Her2 level [2] | viability [3] | viability [4] | viability [5] | differential viability (reversal) ([6]; H69AR cells + 2 uM doxorubicin) | viability [6, 9] | viability [6, 10] | inhibition [7] | inhibition [8]
17 | COc1cc(OC)cc(OCC(O)Cn2cnc(-c3ccccc3)c2)c1 (stereo not given) | 90% | 84% (inactive) | 90% (inactive) | 88% (inactive) | 83.8% (inactive) | -11.4% (inactive) | 95.2% | 83.8% | 3.64% (inactive) | -2.13% (inactive)
18 | COc1ccc(OCc2nc(N)nc(Nc3cccc(C)c3C)n2)cc1 | 98.5% | 120% (inactive) | 98.5% (inactive) | 111% (inactive) | 103% (inactive) | 7.49% (inactive) | 96% | 103% | -4.55% (inactive) | -6% (inactive)
19 | COc1ccc(C(=O)N2CCN(c3nc4cc(C)ccc4cc3C#N)CC2)c(OC)c1 | 112% | 98% (inactive) | 112% (inactive) | 88.1% (inactive) | 85.4% (inactive) | -9.04% (inactive) | 94.5% | 85.4% | -2.73% (inactive) | -1.75% (inactive)
20 | C=CCc1cc(C(=O)N2CCCCC2)ccc1O | 104% | 100% (inactive) | 104% (inactive) | 88% (inactive) | 92.3% (inactive) | -15.2% (inactive) | 108% | 92.3% | -2.5% (inactive) | 8.2% (inactive)
21 | O=C(CSc1nnc(-c2cccnc2)o1)Nc1ccccn1 | 92.5% | 102% (inactive) | 92.5% (inactive) | 94% (inactive) | 94.4% (inactive) | 7.92% (inactive) | 86.5% | 94.4% | 0.68% (inactive) | 31.8% (active)
22 | CCc1nnc(NC(=O)C2CCN(c3nccc(C)n3)CC2)s1 | 112% | 93% (inactive) | 112% (inactive) | 100% (inactive) | 99.5% (inactive) | 5.65% (inactive) | 93.9% | 99.5% | -6.22% (inactive) | -2.17% (inactive)
23 | COc1ccc2nc(NC(=O)c3ccoc3C)sc2c1 | 99% | 87.5% (inactive) | 99% (inactive) | 23.9% (active) | 26.1% (active) | -13.7% (inactive) | 39.8% | 26.1% | -3.82% (inactive) | 6.33% (inactive)
24 | O=C(OCC#CCSc1nc2ccccc2o1)c1ccco1 | 112% | 84% (inactive) | 112% (inactive) | 80.4% (inactive) | 80.4% (inactive) | -1.78% (inactive) | 82.2% | 80.4% | -6.67% (inactive) | -7.7% (inactive)
25 | COc1ccc2[nH]c(=O)c(CN(CC3CCCO3)C(=O)Nc3ccc(F)cc3)cc2c1 (stereo not given) | 84.5% | 113% (inactive) | 84.5% (inactive) | 26.1% (active) | 39.4% (active) | -8.38% (inactive) | 47.8% | 39.4% | -0.68% (inactive) | 2.46% (inactive)
26 | Cc1ccc(/C(O)=C2\C(=O)C(=O)N(CCCN(C)C)C2c2ccccn2)cc1 (stereo not given) | 101% | 93% (inactive) | 101% (inactive) | 118% (inactive) | 104% (inactive) | -4.14% (inactive) | 108% | 104% | -1.84% (inactive) | 4.43% (inactive)
27 | Cn1cc(CN2CCc3ccccc3C2)c2ccccc21 | 80.5% | 82% (inactive) | 80.5% (inactive) | 90.4% (inactive) | 75.6% (inactive) | -8.43% (inactive) | 84.1% | 75.6% | -5.58% (inactive) | 3.93% (inactive)
28 | CSc1nnc2n(CCc3ccccc3)c(=O)c3c4c(sc3n12)CCCC4 | 104% | 94% (inactive) | 104% (inactive) | 96.3% (inactive) | 102% (inactive) | 25.7% (inactive) | 76% | 102% | -1.45% (inactive) | 0.16% (inactive)
29 | CN(C)c1ccc(CNC2CC(C)(C)NC(C)(C)C2)cc1 | 91% | 112% (inactive) | 91% (inactive) | 94.2% (inactive) | 98.9% (inactive) | 7.67% (inactive) | 91.3% | 98.9% | -7.5% (inactive) | -6.07% (inactive)
30 | CCCn1cc(SCC(=O)NCc2ccco2)c2ccccc21 | 98.5% | 90% (inactive) | 98.5% (inactive) | 92.3% (inactive) | 94% (inactive) | 15.4% (inactive) | 78.6% | 94% | -5.47% (inactive) | 0.48% (inactive)
31 | Cc1cc(-c2nc3ncccc3o2)ccc1N | 99% | 76.5% (inactive) | 99% (inactive) | 92.6% (inactive) | 90.4% (inactive) | 6.33% (inactive) | 84% | 90.4% | -2.37% (inactive) | 11% (inactive)
32 | COc1ccccc1N1CC(O)=C(c2nc3ccccc3c(=O)[nH]2)C1=N | 116% | 72% (inactive) | 116% (inactive) | 102% (inactive) | 71.7% (inactive) | -13.9% (inactive) | 85.7% | 71.7% | -4.05% (inactive) | 1.59% (inactive)
